Like-named read-outs stand apart in the source and are kept apart here.
Legend:
[1] = biological target: T1, Acb2 protein (PaMx33-Acb2) (Pseudomonas phage PaMx33, UniProt A0A1C8HPQ3); conditions: Figure S1A–B; cited from earlier work
[2] = biological target: T1, Acb2 protein (PaMx33-Acb2); test: Native gel; assay type: binding, P. aeruginosa phage PaMx33; conditions: WT PaMx33-Acb2 14.3 μM
PaMx33-Acb2 [3] = biological target: T2, PaMx33-Acb2 (Pseudomonas phage PaMx33, UniProt A0A1C8HPQ3); test: biochemical; assay type: binding; conditions: for binding to Acb2 (ITC): WT PaMx33-Acb2
Acb2 T74A mutant = biological target: T3, Acb2 T74A mutant (Pseudomonas phage PaMx33, UniProt A0A1C8HPQ3, T74A); test: ITC binding to PaMx33-Acb2 T74A mutant; set-up: species or system P. aeruginosa phage PaMx33
T3 sequence (A0A1C8HPQ3 1-93 T74A): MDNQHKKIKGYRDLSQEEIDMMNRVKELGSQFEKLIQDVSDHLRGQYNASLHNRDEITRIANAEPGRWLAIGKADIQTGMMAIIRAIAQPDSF

D61R mutant of T4-Acb2 = biological target: T4, D61R mutant of T4-Acb2 (Enterobacteria phage T4, UniProt P13314, D61R); test: ITC binding to T4-Acb2 D61R mutant; set-up: species or system Escherichia phage T4
T4 sequence (P13314 1-88 D61R): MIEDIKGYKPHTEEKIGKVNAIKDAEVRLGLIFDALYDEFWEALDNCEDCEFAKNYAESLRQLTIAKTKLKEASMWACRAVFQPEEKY

CHI14-Acb2 [4] = biological target: T5, CHI14-Acb2 (Serratia phage CHI14, UniProt A0A1Z1LXK7); test: ITC binding to CHI14-Acb2
T5 sequence (A0A1Z1LXK7 1-96): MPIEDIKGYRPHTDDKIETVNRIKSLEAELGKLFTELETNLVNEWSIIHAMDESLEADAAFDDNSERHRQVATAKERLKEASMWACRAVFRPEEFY

JBD67-Acb2 = JBD67-Acb2 (Pseudomonas phage JBD67, UniProt P0DX89); test: ITC binding to JBD67-Acb2; set-up: species or system P. aeruginosa phage JBD67
JBD67-Acb2, sequence (P0DX89 whole entry): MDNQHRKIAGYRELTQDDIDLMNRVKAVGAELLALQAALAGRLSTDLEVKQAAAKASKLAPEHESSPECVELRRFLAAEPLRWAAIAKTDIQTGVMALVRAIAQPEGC

Acb2 R67A mutant = biological target: T6, Acb2 R67A mutant (Pseudomonas phage PaMx33, UniProt A0A1C8HPQ3, R67A); test: ITC binding to PaMx33-Acb2 R67A mutant; set-up: species or system P. aeruginosa phage PaMx33; conditions: in vitro
T6 sequence (A0A1C8HPQ3 1-93 R67A): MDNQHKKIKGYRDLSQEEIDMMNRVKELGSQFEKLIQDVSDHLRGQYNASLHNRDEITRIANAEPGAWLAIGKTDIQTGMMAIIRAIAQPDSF

T4-Acb2 = T4-Acb2 (Enterobacteria phage T4, UniProt P13314); test: ITC binding to T4-Acb2; set-up: species or system Escherichia phage T4
T4-Acb2, sequence (P13314 whole entry): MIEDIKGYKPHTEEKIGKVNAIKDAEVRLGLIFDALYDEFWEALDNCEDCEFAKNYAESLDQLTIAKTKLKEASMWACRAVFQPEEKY

NucC [5] = biological target: NucC (Pseudomonas aeruginosa, UniProt P0DTF8); test: In vitro NucC activity assay; assay type: biochemical, P. aeruginosa strain ATCC 27853 (Pa278); conditions: cA3 5 nM
K26A Acb2 mutant [6] = biological target: T7, K26A Acb2 mutant (Pseudomonas phage PaMx33, UniProt A0A1C8HPQ3, K26A); test: Native gel shift assay with Acb2 K26A mutant; assay type: binding, P. aeruginosa phage PaMx33
T7 sequence (A0A1C8HPQ3 whole entry K26A): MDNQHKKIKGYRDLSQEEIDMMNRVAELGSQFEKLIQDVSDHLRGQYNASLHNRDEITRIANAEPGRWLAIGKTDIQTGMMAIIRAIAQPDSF

Y11A Acb2 mutant [7] = biological target: T8, Y11A Acb2 mutant (Pseudomonas phage PaMx33, UniProt A0A1C8HPQ3, Y11A); test: Native gel shift assay with Acb2 Y11A mutant; assay type: binding, P. aeruginosa phage PaMx33
T8 sequence (A0A1C8HPQ3 whole entry Y11A): as the sequence (A0A1C8HPQ3 whole entry K26A) above, with Y11A, A26K counted along it

PaMx33-Acb2 [8] = biological target: T2, PaMx33-Acb2; test: HPLC analysis of cA3 binding and release by Acb2; set-up: species or system P. aeruginosa phage PaMx33
CHI14-Acb2 [9] = biological target: T5, CHI14-Acb2; test: Native gel shift assay with CHI14-Acb2; assay type: binding
In short: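 Recombinant Acb2, expressed in E. coli BL21 (DE3) with 12 h induction at 18°C, was purified as a His6-SUMO fusion on Ni-NTA, cut with Ulp1, then gel-filtered in 10 mM Tris-HCl pH 8.0, 500 mM NaCl, 5 mM DTT. Protein (14.3 μM) was preincubated 10 min at 18°C with cyclic dinucleotides (1.8, 3.6, 7.2 μM). Samples were run on 5% native polyacrylamide gels and stained with Coomassie blue.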

K26A Acb2 mutant [10] = biological target: T7, K26A Acb2 mutant; conditions: method not stated here; cited from earlier work
Y11A Acb2 mutant [11] = biological target: T8, Y11A Acb2 mutant; conditions: method not stated here; cited from earlier work
PaMx33-Acb2 [12] = biological target: T2, PaMx33-Acb2; conditions: WT Acb2; cited from earlier work
crystal structure = biological target: the molecule itself; test: crystal structure
NucC [13] = biological target: T9, NucC (Pseudomonas aeruginosa, UniProt P0DTF8); test: In vitro NucC activity assay; assay type: biochemical, P. aeruginosa strain ATCC 27853 (Pa278); conditions: NucC 10 nM, cA3 5 nM, Acb2 50 nM
T9 sequence (P0DTF8 whole entry, looked up): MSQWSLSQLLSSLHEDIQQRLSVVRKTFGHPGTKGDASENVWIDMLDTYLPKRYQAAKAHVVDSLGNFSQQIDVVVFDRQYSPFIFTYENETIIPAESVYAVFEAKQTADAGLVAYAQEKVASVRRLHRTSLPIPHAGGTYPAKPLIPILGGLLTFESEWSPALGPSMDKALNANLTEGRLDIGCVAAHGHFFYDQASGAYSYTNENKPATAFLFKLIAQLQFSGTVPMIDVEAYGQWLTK

## Nc1nc2c(ncn2[C@@H]2O[C@@H]3COP(=O)(O)O[C@H]4[C@@H](O)[C@H](n5ccc(=O)[nH]c5=O)O[C@@H]4COP(=O)(O)O[C@H]3[C@H]2O)c(=O)[nH]1 [3’,3’-cUG, 3’,3’-c-UMP-GMP]
[1]
  binding to Acb2 (previous work): binds

## Nc1ccn([C@@H]2O[C@@H]3COP(=O)(O)O[C@H]3[C@H]2O)c(=O)n1 [cCMP]
[2]
  shift of the Acb2 protein / binding (native gel): does not bind
PaMx33-Acb2 [3]
  binding to Acb2 (ITC): does not bind

## Nc1nc2c(ncn2[C@@H]2O[C@@H]3COP(=O)(O)O[C@H]4[C@@H](O)[C@H](n5cnc6c(N)ncnc65)O[C@@H]4COP(=O)(O)O[C@H]4[C@@H](O)[C@H](n5cnc6c(N)ncnc65)O[C@@H]4COP(=O)(O)O[C@H]3[C@H]2O)c(=O)[nH]1 [cAAG, 3’3’3’-cAAG]
[2]
  shift of the Acb2 protein / binding (native gel): significant shift
PaMx33-Acb2 [3]
  Kd: ~2.7 nM

## Nc1ncnc2c1ncn2[C@@H]1O[C@@H]2COP(=O)(O)O[C@H]3[C@@H](O)[C@H](n4cnc5c(N)ncnc54)O[C@@H]3COP(=O)(O)O[C@H]3[C@@H](O)[C@H](n4cnc5c(N)ncnc54)O[C@@H]3COP(=O)(O)O[C@H]2[C@H]1O [cA3, 3’3’3’-cyclic AMP-AMP-AMP]
Acb2 T74A mutant
  Kd: ~291 nM
D61R mutant of T4-Acb2
  binding (ITC): unable to bind
CHI14-Acb2 [4]; CHI14-Acb2
  binding (ITC): does not bind
JBD67-Acb2
  Kd: ~3.5 nM
Acb2 R67A mutant
  binding (ITC): abolished
[2]
  shift of the Acb2 protein / binding (native gel): significant shift
T4-Acb2; T4-Acb2
  binding (ITC): does not bind
NucC [5]; NucC 10 nM
  DNA cleavage activity of NucC: activates
NucC [5]; Acb2 50 nM, proteinase K 1 μM
  NucC activity with cA3 released after proteolysis of WT Acb2: again activated
K26A Acb2 mutant [6]
  binding / shift (native gel): significant shift
PaMx33-Acb2 [3]
  Kd: ~1.5 nM
Y11A Acb2 mutant [7]
  binding / shift (native gel): significant shift
PaMx33-Acb2 [8]; 40 μM Acb2, 4 μM cA3
  remaining cA3 after incubation with Acb2 (HPLC): depletes any detectable molecules
PaMx33-Acb2 [8]; proteinase K treatment
  cA3 after proteolysis of Acb2 (HPLC): released back into the buffer unmodified

## Nc1ncnc2c1ncn2[C@@H]1O[C@@H]2COP(=O)(O)O[C@H]3[C@@H](O)[C@H](n4cnc5c(N)ncnc54)O[C@@H]3COP(=O)(O)O[C@H]3[C@@H](O)[C@H](n4cnc5c(N)ncnc54)O[C@@H]3COP(=O)(O)O[C@H]3[C@@H](O)[C@H](n4cnc5c(N)ncnc54)O[C@@H]3COP(=O)(O)O[C@H]3[C@@H](O)[C@H](n4cnc5c(N)ncnc54)O[C@@H]3COP(=O)(O)O[C@H]3[C@@H](O)[C@H](n4cnc5c(N)ncnc54)O[C@@H]3COP(=O)(O)O[C@H]2[C@H]1O [cA6]
[2]
  shift of the Acb2 protein / binding (native gel): does not shift

## O=c1ccn([C@@H]2O[C@@H]3COP(=O)(O)O[C@H]4[C@@H](O)[C@H](n5ccc(=O)[nH]c5=O)O[C@@H]4COP(=O)(O)O[C@H]3[C@H]2O)c(=O)[nH]1 [3’,3’-cUU, 3’,3’-c-di-UMP]
[1]
  binding to Acb2 (previous work): binds

## Nc1ncnc2c1ncn2[C@@H]1O[C@@H]2COP(=O)(O)O[C@H]3[C@@H](O)[C@H](n4cnc5c(N)ncnc54)O[C@@H]3COP(=O)(O)O[C@H]2[C@H]1O [3’,3’-cAA, c-di-AMP]
[1]
  binding to Acb2 (previous work): binds

## Nc1nc2c(ncn2[C@@H]2O[C@@H]3COP(=O)(O)O[C@H]4[C@@H](O)[C@H](n5cnc6c(N)ncnc65)O[C@@H]4COP(=O)(O)O[C@H]3[C@H]2O)c(=O)[nH]1 [3’,3’-cGAMP]
CHI14-Acb2 [9]
  shift of the CHI14-Acb2 protein (native gel): almost no shift
CHI14-Acb2 [4]
  Kd: ~62.4 nM
K26A Acb2 mutant [10]
  binding to K26A Acb2 mutant: lose their binding
Y11A Acb2 mutant [11]
  binding to Y11A Acb2 mutant: lose their binding
JBD67-Acb2
  Kd: ~99 nM
T4-Acb2
  Kd: ~84.4 nM
[1]
  binding to Acb2 (previous work): binds
PaMx33-Acb2 [12]
  Kd: ~87 nM

## O=c1ccn([C@@H]2O[C@@H]3COP(=O)(O)O[C@H]3[C@H]2O)c(=O)[nH]1 [cUMP]
[2]
  shift of the Acb2 protein / binding (native gel): does not bind
PaMx33-Acb2 [3]
  binding to Acb2 (ITC): does not bind

## Nc1nc2c(ncn2[C@@H]2O[C@@H]3COP(=O)(O)O[C@@H]4[C@H](O)[C@@H](COP(=O)(O)O[C@H]3[C@H]2O)O[C@H]4n2cnc3c(N)ncnc32)c(=O)[nH]1 [3’,2’-cGAMP]
[2]
  shift of the Acb2 protein / binding (native gel): significant shift
PaMx33-Acb2 [3]
  Kd: ~298 nM

B1: Acb2 from P. aeruginosa phage PaMx33 (natural protein, Pseudomonas aeruginosa phage PaMx33, UniProt A0A1C8HPQ3 1-93, looked up)
chain: MDNQHKKIKGYRDLSQEEIDMMNRVKELGSQFEKLIQDVSDHLRGQYNASLHNRDEITRIANAEPGRWLAIGKTDIQTGMMAIIRAIAQPDSF
Crystal structure
  stoichiometry N: 6

B2: WT Acb2: anti-CBASS protein Acb2 from P. aeruginosa phage PaMx33, cyclic oligonucleotide sponge (protein)
chain: MDNQHKKIKGYRDLSQEEIDMMNRVKELGSQFEKLIQDVSDHLRGQYNASLHNRDEITRIANAEPGRWLAIGKTDIQTGMMAIIRAIAQPDSF
modifications: left off: His6-SUMO, end not stated, cleaved
NucC [13]
  effect on cA3-activated NucC activity: significantly decreased

— publication PMC11102597 (Molecular cell, 2023)
